Data reported in ChEMBL document CHEMBL3870334, “Synthesis, anticancer, and docking studies of salicyl-hydrazone analogues: A novel series of small potent tropomyosin receptor kinase A inhibitors” (Bioorg Med Chem, 2017).

Experiments:
[1] = Cytotoxicity against human MIAPaCa2 cells assessed as reduction in cell proliferation measured after 48 hrs by SRB assay; type: functional, cell-based; settings: MIA PaCa-2, 48 h
In short: (§1)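 SRB assay of net cell proliferation after continuous 48 h exposure to test compound. Inhibition is expressed as a percentage of non-treated controls. Samples were run in triplicate, and the mean IC50 (concentration giving 50% inhibition of proliferation) was calculated. Doxorubicin served as positive control.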

[2] = Cytotoxicity against human A549 cells assessed as reduction in cell proliferation measured after 48 hrs by SRB assay; type: functional, cell-based; settings: A549, 48 h; in short: as §1
[3] = Cytotoxicity against human SK-MEL-2 cells assessed as reduction in cell proliferation measured after 48 hrs by SRB assay; type: functional, cell-based; settings: SK-MEL-2, 48 h; in short: as §1
[4] = Cytotoxicity against human HCT15 cells assessed as reduction in cell proliferation measured after 48 hrs by SRB assay; type: functional, cell-based; settings: HCT-15, 48 h; in short: as §1
[5] = Cytotoxicity against human SKOV3 cells assessed as reduction in cell proliferation measured after 48 hrs by SRB assay; type: functional, cell-based; settings: SK-OV-3, 48 h; in short: as §1
[6] = target: T1, High affinity nerve growth factor receptor (Homo sapiens, UniProt P04629); test: Inhibition of human N- terminal GST-tagged TrkA cytoplasmic domain (436 to 790 residues) expressed in baculovirus infected sf21 cells at 1 uM using biotinylated peptide substrate incubated for 15 mins followed by addition of ATP measured after 30 mins by TR-FRET assay relative to control
Target sequence in this assay (P04629 33-796 limits assumed): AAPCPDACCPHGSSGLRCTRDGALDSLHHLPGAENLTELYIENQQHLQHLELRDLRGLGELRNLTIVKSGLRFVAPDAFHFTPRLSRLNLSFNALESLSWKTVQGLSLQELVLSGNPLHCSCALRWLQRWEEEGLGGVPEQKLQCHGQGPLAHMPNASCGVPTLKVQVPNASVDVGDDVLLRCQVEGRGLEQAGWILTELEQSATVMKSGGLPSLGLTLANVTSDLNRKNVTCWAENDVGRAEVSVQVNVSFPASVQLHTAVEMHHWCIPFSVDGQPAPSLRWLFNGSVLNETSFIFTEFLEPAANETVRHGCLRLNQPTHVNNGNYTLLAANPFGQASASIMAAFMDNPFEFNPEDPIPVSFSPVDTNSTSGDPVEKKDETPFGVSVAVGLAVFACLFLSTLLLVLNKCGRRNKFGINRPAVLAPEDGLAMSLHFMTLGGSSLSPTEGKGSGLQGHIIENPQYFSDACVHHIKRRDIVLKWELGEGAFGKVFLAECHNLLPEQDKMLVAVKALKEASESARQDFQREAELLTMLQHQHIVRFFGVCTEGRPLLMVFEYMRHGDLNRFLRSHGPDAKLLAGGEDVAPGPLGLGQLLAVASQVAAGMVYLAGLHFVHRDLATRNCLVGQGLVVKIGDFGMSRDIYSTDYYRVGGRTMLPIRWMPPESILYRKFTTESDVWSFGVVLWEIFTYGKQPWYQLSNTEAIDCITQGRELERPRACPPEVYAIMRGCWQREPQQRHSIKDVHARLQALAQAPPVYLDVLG

[7] = target: T1, High affinity nerve growth factor receptor; test: Inhibition of human TrkA expressed in human U2OS cells assessed as inhibition of NGF-induced response measured after 1 hr by beta-galactosidase assay; type: cell-based
Target sequence in this assay (P04629 whole entry, the tested form may be a part): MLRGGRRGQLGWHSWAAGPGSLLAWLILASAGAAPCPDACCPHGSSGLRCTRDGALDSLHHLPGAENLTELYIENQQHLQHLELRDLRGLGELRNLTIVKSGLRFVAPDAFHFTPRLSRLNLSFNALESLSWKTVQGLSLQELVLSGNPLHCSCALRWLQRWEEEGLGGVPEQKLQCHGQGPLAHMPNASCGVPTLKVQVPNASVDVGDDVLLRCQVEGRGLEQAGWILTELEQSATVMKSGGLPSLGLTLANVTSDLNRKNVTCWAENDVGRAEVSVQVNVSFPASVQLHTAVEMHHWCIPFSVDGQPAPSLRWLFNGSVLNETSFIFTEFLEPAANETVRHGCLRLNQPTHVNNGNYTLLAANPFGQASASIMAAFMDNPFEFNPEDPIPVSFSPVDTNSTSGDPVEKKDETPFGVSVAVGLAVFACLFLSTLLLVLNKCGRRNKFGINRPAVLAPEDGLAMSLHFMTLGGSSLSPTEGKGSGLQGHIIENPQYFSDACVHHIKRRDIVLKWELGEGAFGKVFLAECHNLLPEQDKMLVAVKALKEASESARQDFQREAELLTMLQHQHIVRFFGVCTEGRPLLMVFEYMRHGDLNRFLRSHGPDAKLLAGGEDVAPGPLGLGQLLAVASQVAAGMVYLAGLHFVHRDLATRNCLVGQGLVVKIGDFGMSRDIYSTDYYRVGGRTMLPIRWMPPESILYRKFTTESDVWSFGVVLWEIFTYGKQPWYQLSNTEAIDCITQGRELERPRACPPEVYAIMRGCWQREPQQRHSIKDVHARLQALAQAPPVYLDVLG

[8] = target: T1, High affinity nerve growth factor receptor; test: Inhibition of TrkA (unknown origin) by ELISA
Target sequence in this assay (P04629 whole entry, the tested form may be a part): as above

[9] = target: T1, High affinity nerve growth factor receptor; test: Inhibition of human N- terminal GST-tagged TrkA cytoplasmic domain (436 to 790 residues) expressed in baculovirus infected sf21 cells using biotinylated peptide substrate incubated for 15 mins followed by addition of ATP measured after 30 mins by TR-FRET assay
Target sequence in this assay (P04629 whole entry, the tested form may be a part): as above

[10] = target: T1, High affinity nerve growth factor receptor; test: Inhibition of TrkA (unknown origin)
In short: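 Purified TrkA, biotinylated substrate peptide and inhibitor were preincubated 15 min at 25°C, then 100 µM ATP was added. After 30 min, Eu-cryptate anti-phosphotyrosine antibody (1 µM) and streptavidin-XL665 (125 nM) were added for 1 h. HTRF read at 320 nm excitation, 620/665 nm emission ratio. IC50 from % inhibition across 12 serial dilutions (0.03~10000 nM).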
Target sequence in this assay (P04629 whole entry, the tested form may be a part): as above

Row | Structure (SMILES) | inhibition [6] | IC50 [7] | IC50 [8] | IC50 [9] | IC50 [10] | IC50 [1] | IC50 [2] | IC50 [3] | IC50 [4] | IC50 [5]
1 | O=C(N/N=C/c1ccc([N+](=O)[O-])cc1)c1ccccc1O | – | – | – | – | – | 6.73 µM | 8.72 µM | 9.34 µM | 22.7 µM | 8.8 µM
2 | O=C(N/N=C/c1ccccc1)c1ccccc1O | – | – | – | – | – | 2.46 µM | 2.78 µM | 9.77 µM | 21.3 µM | 5.94 µM
3 | CCc1ncc(C(=O)C2CC([C@@H](C)CO)c3ncncc32)cc1NC(=O)Cc1ccc(C(F)(F)F)cc1 (some centres not stated) | – | 0.013 µM | – | – | – | – | – | – | – | –
4 | CC1(C)C[C@H](c2cc(F)ccc2F)N(c2ccn3ncc(NC(=O)c4cnccn4)c3n2)C1 | – | – | 0.002 µM | – | – | – | – | – | – | –
5 | COc1cccc2c1C(=O)c1c(O)c3c(c(O)c1C2=O)C[C@@](O)(C(=O)CO)C[C@@H]3O[C@H]1C[C@H](N)[C@H](O)[C@H](C)O1 [DOXORUBICIN] | – | – | – | – | – | 0.049 µM | 0.021 µM | 0.001 µM | 0.872 µM | 0.074 µM
6 | O=C(N/N=C/c1ccccc1[N+](=O)[O-])c1ccccc1O | – | – | – | – | – | 14 µM | 23.2 µM | 19.4 µM | 34.6 µM | 19.6 µM
7 | COc1ccc(/C=N/NC(=O)c2ccccc2O)cc1 | – | – | – | – | – | 8.64 µM | 12.9 µM | 15.2 µM | 28.1 µM | 14.4 µM
8 | COc1ncc(C(=O)C2CC(C(C)C)c3ncncc32)cc1NC(=O)Nc1cc(Cl)cc(Cl)c1 (configuration not stated) | – | 0.048 µM | – | – | – | – | – | – | – | –
9 | Cn1cc(/C=C2\C(=O)Nc3cccnc32)c2ccccc21 | > 99% | – | – | – | – | – | – | – | – | –
10 | CN(C)c1ccc(/C=N/NC(=O)c2ccccc2O)cc1 | – | – | – | – | – | 20.7 µM | 21.5 µM | 19.3 µM | 38.4 µM | 18.5 µM
11 | Nc1ccc(Cc2cccc(NC(=O)N3CCN(c4ccccc4)C3=O)c2)cn1 | – | – | – | – | 0.02 µM | – | – | – | – | –

The next lines start with results.

Row | inhibition [6] | IC50 [7] | IC50 [8] | IC50 [9] | IC50 [10] | Structure (SMILES) | IC50 [1] | IC50 [2] | IC50 [3] | IC50 [4] | IC50 [5]
12 | 6.92% | – | – | – | – | O=C(N/N=C/c1ccc(Cl)cc1)c1ccccc1O | 7.19 µM | 22.2 µM | 14.3 µM | 20.9 µM | 9.83 µM
13 | 3.7% | – | – | – | – | Cc1ccc(/C=N/NC(=O)c2ccccc2O)cc1 | 4.45 µM | 6.74 µM | 13.1 µM | 26.9 µM | 9.81 µM
14 | 92.4% | – | – | 0.232 µM | – | O=C(N/N=C/c1ccc(O)cc1O)c1ccccc1O | 0.48 µM | 2.46 µM | 1.43 µM | 0.89 µM | 0.87 µM
15 | – | – | – | – | 0.027 µM | COc1ccccc1/C=C/C(=O)Nc1nc(N)n(-c2ccccc2)n1 | – | – | – | – | –
16 | 20.6% | – | – | – | – | O=C(N/N=C/c1ccc(O)cc1)c1ccccc1O | 1.18 µM | 2.86 µM | 5.46 µM | 8.6 µM | 9.1 µM
17 | 7.61% | – | – | – | – | COc1ccc(/C=N/NC(=O)c2ccccc2O)c(OC)c1 | 11.3 µM | 31.3 µM | 19.6 µM | 25.7 µM | 14.5 µM
18 | 92.9% | – | – | 2.54 µM | – | O=C(N/N=C/c1ccc(O)c(O)c1)c1ccccc1O | 4.74 µM | 3.15 µM | 8.86 µM | 10 µM | 9.14 µM
19 | – | – | – | – | 0.303 µM | Oc1ccc(Nc2nc(-c3ccccc3O)nc3ccccc23)cc1 | – | – | – | – | –
20 | 90.9% | – | – | 0.38 µM | – | O=C(N/N=C/c1ccc(O)c(O)c1O)c1ccccc1O | 2.21 µM | 7.16 µM | 1.84 µM | 3.71 µM | 1.96 µM
